{"source": "ChEMBL document CHEMBL4706643", "about": "(J Med Chem, 2021)", "key": {"HepG2 [1]": {"tested_on": "HepG2", "assay": "Cytotoxicity against human HepG2 cells at 100 uM", "type": "cell-based", "details": "hepg2, 100 µM"}, "[2]": {"assay": "Intrinsic clearance in rat liver microsomes at 1 uM preincubated for 5 mins followed by NADPH addition and measured upto 60 mins by LC-MS analysis", "type": "ADME, Microsome", "details": "time 65 min, read-out: CLH"}, "[3]": {"assay": "Cmax in C57BL/6 mouse at 10 mg/kg, po", "type": "ADME, organism-based", "design": "route oral, dose 10 mg/kg", "details": "in vivo", "outline": "(§1)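 Male C57BL/6 mice (n = 3), single dose IV 5 mg/kg, IP 10 mg/kg or PO 10 mg/kg in DMSO:cremophor:0.9% NaCl 5:5:90; plasma parameters reported as means.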"}, "[4]": {"assay": "AUC (0 to infinity) in C57BL/6 mouse at 10 mg/kg, ip", "type": "ADME, organism-based", "design": "time infinity, route intraperitoneal, dose 10 mg/kg", "details": "in vivo", "outline": "(§2)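 Male C57BL/6 mice, n = 3, dosed IV at 5 mg/kg, IP at 10 mg/kg or by oral gavage (PO) at 10 mg/kg. All doses formulated in DMSO:cremophor:0.9% NaCl = 5:5:90. AUC from time zero to infinity (h*ng/mL) was derived from plasma drug levels and is reported as the mean of the males.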"}, "[5]": {"target": "T1, Hepatic sodium/bile acid cotransporter (Mus musculus, UniProt O08705)", "T1 sequence (O08705 whole entry)": "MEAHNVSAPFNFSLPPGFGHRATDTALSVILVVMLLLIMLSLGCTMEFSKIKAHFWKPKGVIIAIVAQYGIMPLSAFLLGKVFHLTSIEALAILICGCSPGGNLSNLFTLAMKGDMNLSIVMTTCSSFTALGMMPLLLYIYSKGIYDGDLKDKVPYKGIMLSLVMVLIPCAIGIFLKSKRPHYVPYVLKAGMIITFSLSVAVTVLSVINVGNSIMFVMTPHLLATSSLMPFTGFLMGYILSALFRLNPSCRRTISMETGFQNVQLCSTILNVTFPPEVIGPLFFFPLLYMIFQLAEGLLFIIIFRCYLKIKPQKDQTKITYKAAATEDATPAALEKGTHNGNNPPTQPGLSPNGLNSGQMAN", "assay": "Inhibition of mouse NTCP-mediated [3H]-TCA uptake expressed in human HepG2 cells at 2 uM incubated for 2 hrs followed by substrate addition and measured for 10 mins by microbeta liquid scintillation counter analysis", "type": "cell-based", "details": "hepg2, 2.167 h, time 130 min", "outline": "(§3)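 HepG2 cells expressing NTCP (human, mouse, monkey or tree shrew) seeded 4–6 h, PMM 20–24 h; compound 2 h, then Na+ Ringer's buffer with 2 μM 3H-TCA, 37 °C 10 min; PBS washes, lysis in 1% Triton X-100, scintillation counting. Single-concentration lines at 2 μM.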"}, "[6]": {"assay": "Clearance in C57BL/6 mouse at 5 mg/kg, iv", "type": "ADME, organism-based", "details": "in vivo", "outline": "as §1"}, "[7]": {"target": "T2, Hepatic sodium/bile acid cotransporter (Homo sapiens, UniProt Q14973)", "T2 sequence (Q14973 whole entry)": "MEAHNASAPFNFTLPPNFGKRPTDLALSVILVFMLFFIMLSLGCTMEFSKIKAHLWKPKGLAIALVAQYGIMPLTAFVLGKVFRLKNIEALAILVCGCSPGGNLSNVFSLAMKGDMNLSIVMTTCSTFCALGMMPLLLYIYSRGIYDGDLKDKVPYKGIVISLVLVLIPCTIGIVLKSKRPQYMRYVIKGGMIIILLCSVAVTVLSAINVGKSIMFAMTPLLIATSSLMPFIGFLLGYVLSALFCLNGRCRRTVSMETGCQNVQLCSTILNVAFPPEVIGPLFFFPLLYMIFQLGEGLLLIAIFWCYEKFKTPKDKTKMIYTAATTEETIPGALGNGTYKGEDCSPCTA", "assay": "Inhibition of human NTCP-mediated [3H]-TCA uptake expressed in human HepG2 cells incubated for 2 hrs followed by substrate addition and measured for 10 mins by microbeta liquid scintillation counter analysis", "type": "cell-based", "outline": "as §3"}, "[8]": {"assay": "Tmax in C57BL/6 mouse at 10 mg/kg, ip", "type": "ADME, organism-based", "details": "in vivo", "outline": "as §1"}, "[9]": {"target": "T2, Hepatic sodium/bile acid cotransporter", "assay": "Inhibition of human NTCP expressed in human HepG2 cells assessed as decrease in NTCP surface expression at 2 uM incubated for 2 hrs by DAPI staining based analysis", "type": "cell-based", "details": "hepg2, 2 h, 2 h", "outline": "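HepG2-NTCP cells treated 2 h with DMSO, compound or TLCA at 2 μM, then immunostained for NTCP to assess cell-surface distribution.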"}, "HepG2 [10]": {"tested_on": "HepG2", "assay": "Inhibition of tree shrew NTCP-mediated [3H]-TCA uptake expressed in human HepG2 cells at 2 uM incubated for 2 hrs followed by substrate addition and measured for 10 mins by microbeta liquid scintillation counter analysis", "type": "cell-based", "details": "Scandentia", "outline": "as §3"}, "Hepatitis delta virus [11]": {"tested_on": "Hepatitis delta virus", "assay": "Antiviral activity against HDV infected in human HepG2-NTCP cells assessed as reduction in HDV delta Ag measured 5 days post infection by DAPI staining based immunofluorescence assay relative to control", "type": "functional, cell-based", "details": "time 5.0 day", "outline": "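HepG2-NTCP cells infected with HDV in presence of compound; delta antigen stained at dpi 5 with FITC-labelled anti-delta antibody, nuclei with DAPI; high-content imaging and image analysis give infection ratio relative to DMSO control.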"}, "[12]": {"target": "T2, Hepatic sodium/bile acid cotransporter", "assay": "Inhibition of Myr95F binding to human NTCP expressed in HepG2 cells assessed as decrease in cell membrane staining at 1 uM incubated for 2 hrs by fluorescence staining based analysis", "details": "hepg2, 2 h", "outline": "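HepG2-NTCP cells stained with fluorescent Myr59F pre-S1 peptide in presence of DMSO, compound (1 μM) or Myr47 (200 nM); membrane staining intensity quantified.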"}, "[13]": {"assay": "Intrinsic clearance in mouse liver microsomes at 1 uM preincubated for 5 mins followed by NADPH addition and measured upto 60 mins by LC-MS analysis", "type": "ADME, Microsome", "details": "read-out: CLH", "outline": "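Human or mouse liver microsomes, final 1 mg/mL in 0.05 M phosphate buffer pH 7.4; compound final 1 μM, preincubated 37 °C 5 min, started with 1 mM NADPH; sampled at 0, 5, 15, 30, 60 min, methanol quench, −20 °C 1 h, centrifuged, supernatant by LC–MS.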"}, "Hepatitis delta virus [14]": {"tested_on": "Hepatitis delta virus", "assay": "Antiviral activity against HDV infected in NTCP-edited FVB mouse assessed as decrease in viral RNA levels in liver at 30 mg/kg, po administered for 8 days via gavage followed by HDV challenge at day 2 and measured at day 8 post infection by qPCR analysis", "details": "time 8.0 day"}, "[15]": {"assay": "Tmax in C57BL/6 mouse at 10 mg/kg, po", "type": "ADME, organism-based", "details": "in vivo", "outline": "as §1"}, "[16]": {"target": "T2, Hepatic sodium/bile acid cotransporter", "assay": "Inhibition of human NTCP-mediated [3H]-TCA uptake expressed in human HepG2 cells at 2 uM incubated for 2 hrs followed by substrate addition and measured for 10 mins by microbeta liquid scintillation counter analysis", "type": "cell-based", "details": "hepg2, 2.167 h, time 130 min", "outline": "as §3"}, "[17]": {"assay": "AUC (0 to infinity) in C57BL/6 mouse at 10 mg/kg, po", "type": "ADME, organism-based", "design": "route oral, time infinity, dose 10 mg/kg", "details": "in vivo", "outline": "as §2"}, "HepG2 [18]": {"tested_on": "HepG2", "assay": "Inhibition of monkey NTCP-mediated [3H]-TCA uptake expressed in human HepG2 cells at 2 uM incubated for 2 hrs followed by substrate addition and measured for 10 mins by microbeta liquid scintillation counter analysis", "type": "cell-based", "details": "Macaca mulatta", "outline": "as §3"}, "[19]": {"assay": "Immunosuppressive activity in C57B/L mouse spleen T cells assessed as inhibition of anti-CD3 induced T cell proliferation incubated for 48 hrs by CFSE staining based flow cytometric analysis", "type": "tissue-based", "outline": "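Spleen T cells from adult C57B/L mouse, CFSE-labelled, cultured in RPMI-1640 on anti-CD3-coated wells with compound or DMSO; stained with PE-anti-CD4 before flow cytometric proliferation analysis. Legend gives 48 h stimulation, methods 72 h; 2 μM compounds.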"}}, "note": "Entries after “also recorded” stand apart in the source; their conditions may differ. Calls of active or inactive are those of the source. No cut-off for these calls is given here.", "data": [{"compound": "CC[C@@H]1NC(=O)[C@H]([C@@H]2O[C@@H](Sc3cccc(OCc4ccccc4)c3)C[C@H]2C)N(C)C(=O)[C@H](C(C)C)N(C)C(=O)[C@H](CC(C)C)N(C)C(=O)[C@H](CC(C)C)N(C)C(=O)[C@@H](C)NC(=O)[C@H](C)NC(=O)[C@H](CC(C)C)N(C)C(=O)[C@H](C(C)C)NC(=O)[C@H](CC(C)C)N(C)C(=O)CN(C)C1=O", "values": [{"measurement": "Activity", "setting": "HepG2 [1]", "value": "Non-Toxic"}, {"measurement": "microsomal CLint at 1 µM", "setting": "[2]", "value": 2.2, "unit": "µL/min/mg"}, {"measurement": "Cmax", "setting": "[3]", "value": 2290, "unit": "ng/mL"}, {"measurement": "AUC(0-inf)", "setting": "[4]", "value": 87400, "unit": "ng·h/mL"}, {"measurement": "inhibition (INH)", "setting": "[5]", "value": "Active"}, {"measurement": "clearance", "setting": "[6]", "value": 2.1, "unit": "mL/min/kg"}, {"measurement": "IC50", "setting": "[7]", "value": 66, "unit": "nM"}, {"measurement": "Tmax", "setting": "[8]", "value": 2, "unit": "h"}, {"measurement": "inhibition (INH)", "setting": "[9]", "value": "Active; also recorded: Not Active"}, {"measurement": "inhibition", "setting": "HepG2 [10]", "value": "Active"}, {"measurement": "Activity", "setting": "Hepatitis delta virus [11]", "value": "Dose-dependent effect"}, {"measurement": "inhibition (INH)", "setting": "[12]", "value": "Active"}, {"measurement": "microsomal CLint at 1 µM", "setting": "[13]", "value": 4.1, "unit": "µL/min/mg"}, {"measurement": "Activity", "setting": "Hepatitis delta virus [14]", "value": "Active"}, {"measurement": "Tmax", "setting": "[15]", "value": 1, "unit": "h"}, {"measurement": "inhibition (INH)", "setting": "[16]", "value": "Active"}, {"measurement": "AUC(0-inf)", "setting": "[17]", "value": 14500, "unit": "ng·h/mL"}, {"measurement": "inhibition", "setting": "HepG2 [18]", "value": "Active"}, {"measurement": "Activity", "setting": "[19]", "value": "Non-Toxic"}]}]}
